SR-BI uptake up = activators of SR-BI mediated DiI-HDL uptake, primary screen, ldlA[mSR-BI] CHO cells, DiI fluorescence. AID 504775, 2011. 3 h; 100 = double the neutral-control signal. activation, % at 12.5 µM. 0.096% of 320,000 active;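 active = mean replicate activation of at least 60% and every replicate at or above 60%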;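 also: 0% = median plate neutral-control signal and 100% = twice that signal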
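Assay system: CHO ldlA[mSR-BI] cells, LDL receptor-null, SR-BI overexpressing; medium: Ham's F12 with 0.5% BSA, HEPES 25 mM, pH 7.4; also added: DiI-HDL 10 µg/mL; timing: 3 h uptake period with compound, 37 °C; signal: DiI fluorescence, bottom read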
PvdQ inh = P. aeruginosa PvdQ acylase inhibitors, primary screen, biochemical, fluorescence, plate reader and imaging, single point; PvdQ acylase [Pseudomonas aeruginosa LESB58]; purified PvdQ acylase; inhibition, % at 10 µM; 0.063% of 340,000 active; in the data active = inhibition above about 30%, passing the limit was not always enough;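 also: 0% = vehicle neutral wells and 100% = reference inhibitor wells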
SR-BI HDL uptake = inhibitors of SR-BI mediated HDL lipid uptake, primary screen, ldlA[mSR-BI] cells, fluorescence, single point. ldlA[mSR-BI] CHO cells, DiI-HDL uptake fluorescence, 3 h. inhibition, % at 12.5 µM. 0.96% of 320,000 active;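 active = mean replicate inhibition of at least 70% and a set share of replicates each scoring 70 or more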;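 also: 0% = median of neutral control wells and 100% = median of positive control wells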
Target sequence (Q61009 whole entry, looked up): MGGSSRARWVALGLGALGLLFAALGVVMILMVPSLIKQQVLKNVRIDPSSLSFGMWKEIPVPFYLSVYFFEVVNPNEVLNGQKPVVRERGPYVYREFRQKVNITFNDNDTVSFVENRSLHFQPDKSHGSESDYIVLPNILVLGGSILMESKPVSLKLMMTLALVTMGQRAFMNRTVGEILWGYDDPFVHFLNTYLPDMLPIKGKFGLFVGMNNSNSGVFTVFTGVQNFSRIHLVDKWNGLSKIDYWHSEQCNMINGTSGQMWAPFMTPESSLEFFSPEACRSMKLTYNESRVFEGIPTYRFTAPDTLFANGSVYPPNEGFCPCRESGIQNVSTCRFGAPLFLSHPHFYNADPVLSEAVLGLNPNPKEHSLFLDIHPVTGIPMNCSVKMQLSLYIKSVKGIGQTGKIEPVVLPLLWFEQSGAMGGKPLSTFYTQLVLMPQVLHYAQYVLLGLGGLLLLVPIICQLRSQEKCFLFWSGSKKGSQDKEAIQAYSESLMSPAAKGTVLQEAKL
Ecoli rRNA inh = reduced GFP signal of wild-type E. coli, primary screen, bacterial rRNA inhibitor project, GFP/RFP fluorescence, OD600, single point | E. coli WT GFP vs humanized-ribosome RFP mutants, 24 h; stronger effect = lower value; DMSO median 0, no signal -100 | GFP signal change (wild-type ribosome), % (concentration not given with the values) | 1.6% of 350,000 active;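 active = significant combined selectivity score with lowered wild-type GFP, culture density cut under 30%, mutant RFP and density less affected; inactive = any of these conditions unmet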
Xi reactivation = activators of inactive X chromosome reactivation, primary screen, imaging, XiGFP fibroblasts, GFP high-content imaging, set 2; XiGFP mouse fibroblasts, % GFP-positive cells imaging, 3 d; cells co-treated with 5-aza-dC sensitizer; scaled so ellipticine positive control = 100%; activation, % at 7.58 µM; 0.055% of 360,000 active; AID 743238, 2013;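 active = mean normalized replicate activation at least 10% and every replicate at or above 10%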;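 also: 0% = median of on-plate neutral control wells and 100% = ellipticine 6 µM median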
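assay system = SV40-immortalized XiGFP fibroblast cells, line 68-5-11 | buffer or medium = DMEM plus 5-aza-dC sensitizer | doses = single-point pinned compound dosing | times = 3-day compound exposure, then 15 min fixation at room temperature | benchmarks = positive control ellipticine, 6 µM final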
dFosB act-1 = activators of delta FosB homodimer, primary screen, biochemical, fluorescence polarization, TAMRA-CDK5 oligo, single point | Protein FosB (Mus musculus), P13346 | purified delta FosB; percent of positive-control signal above neutral wells | activation, % at 25 µM | 0.99% of 340,000 active | AID 493131, 2011;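 active = mean activation above about 17%, with every replicate also reaching it, limit read from the data, passing the limit was not always enough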
dFosB act-2 = activators of mouse delta FosB DNA binding, confirmation, biochemical, fluorescence polarization, TAMRA-CDK5 oligo, cherry-picked samples; shares compounds with dFosB act-1; activation, % at 24.9 µM; AID 588690, 2011; purified delta FosB; normalised: neutral wells 0, positive control 100; 2,400 tested, under 10 active;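 active = highest replicate activation at or above 34% and every replicate reaching that threshold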;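 also: higher polarization means more probe DNA bound by delta FosB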
* = called active by the depositor; x = no result given. Compounds with a hit are over-represented: about 2.6% of the library has one in this group of screens.

SMILES	SR-BI uptake up	PvdQ inh	SR-BI HDL uptake	Ecoli rRNA inh	Xi reactivation	dFosB act-1	dFosB act-2
CN(CC(=O)Nc1ccc(Cl)c(C(F)(F)F)c1)C(=O)/C=C/c1ccco1	24	-9	-24	x	0	-13	x
COc1ccc(CN(C)C[C@@H]2OCCCC[C@H](C)Oc3ccc(NS(=O)(=O)c4cn(C)cn4)cc3C(=O)N([C@H](C)CO)C[C@@H]2C)cc1	x	x	x	4	0	x	x
CCC(C)(C)NC(=O)CN(C(=O)CCC(=O)Nc1ccccn1)c1ccc2c(c1)OCO2	x	-12	x	-1	0	-7	x
CCOc1cc(/C=N\Nc2nc(Nc3ccccc3)nc(N3CCOCC3)n2)ccc1OC(=O)c1ccco1	-34	-4	34	x	0	48*	-2
O=C(COC(=O)/C=C/c1ccc(Cl)cc1)Nc1ccc2[nH]c(=O)[nH]c2c1	-12	2	12	0	0	22*	0
COc1ccc(CCNC(=O)CSc2nc3[nH]c(=O)cc(O)c3s2)cc1	-13	5	13	21	0	2	x
Cc1nc(Nc2ccc(Cl)c(Cl)c2)sc1C(=O)Nc1ccccc1	-42	-4	42	-24	0	-15	x
CCCCNS(=O)(=O)c1ccc(NC(=O)C2c3ccccc3Oc3ccccc32)cc1	21	-9	-21	x	0	44*	-4
Cc1cccc(NC(=O)CN(C)S(=O)(=O)c2cccc3cccnc23)c1	-36	-3	36	-7	0	-7	x
O=C(c1ccc(F)cc1)n1c(NCc2ccccc2)n[nH]c1=S	2	2	-2	12	0	35*	-2
COc1ccccc1C(=O)Nc1ccnn1C1CCN(C/C=C/c2ccccc2)CC1	11	-4	-11	-8	0	-3	x
Oc1ccc(O)c(C=NNC(=S)NC2CC3CC2C2C=CCC32)c1 (stereo not given)	x	x	x	-63	0	x	x
COc1ccc(Nc2nc(Nc3ccc(OC)cc3)nc(SC3=NCCS3)n2)cc1	-35	-10	35	x	x	37*	4
COc1ccc(Nc2cc(C)nc3ccc(OC)cc23)cc1	-12	8	12	-22	0	34*	3
O=[N+]([O-])c1cc2c(cc1/C=N/Nc1nc(Nc3ccccc3)nc(N3CCCCC3)n1)OCO2	-68	-7	68	x	x	38*	0
COc1ccccc1NC(=O)N1CCCCN2[C@H](CO)[C@H](c3ccc(-c4cccc(F)c4)cc3)[C@@H]2C1	x	x	x	-3	0	x	x
Cc1ccc(-c2cc(C(F)F)nc3sc4c(=O)[nH]cnc4c23)cc1	-9	-12	9	10	0	33*	0
Cc1ccc(S(=O)(=O)N2CCN(CC(=O)Nc3ccc4c(c3)CCC4)CC2)cc1C	-48	-23	48	x	0	-4	x
CO[C@H]1CN(C)C(=O)c2ccc(NC(C)=O)cc2OC[C@@H](C)N(C(=O)c2ccc(F)cc2)C[C@@H]1C	x	x	x	-4	0	x	x
Cc1ccc(C(=O)NCCc2nnc3ccc(NCc4ccc5c(c4)OCO5)nn23)cc1	-7	-3	7	8	0	51*	-2
CCCSc1nc(N)c2c3c(sc2n1)CN(C)CC3	x	-11	x	x	x	-8	x
C[C@H](O)[C@@]1(O)CC[C@H]2[C@@H]3CC[C@@H]4C[C@H](O)CC[C@]4(C)[C@H]3CC[C@@]21C	24	-6	-24	-6	x	-4	x
COc1ccc2oc(=O)c(C(=O)NCc3ccc(C)cc3)cc2c1	4	-9	-4	8	0	-5	x
Cc1cccc(C)c1OCC(O)CN1CCC(CN2C(=O)c3cccc4cccc(c34)C2=O)CC1 (stereo not given)	-43	-9	43	x	x	74*	6

Source: PubChem
